ChEMBL document CHEMBL4382238, “Synthesis of isatin based N1-alkylated 3-β-C-glycoconjugated-oxopropylidene oxindoles as potent antiplasmodial agents” (Eur J Med Chem, 2019)

Tests used:
Plasmodium falciparum [1] = experiment: Antiplasmodial activity against chloroquine-sensitive Plasmodium falciparum 3D7 asynchronous cultures infected in human erythrocytes after 72 hrs by SYBR green1 staining based fluorescence assay; type: functional, organism-based; conditions: 3D7, 72 h
Method in brief: (§1)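 Parasites kept in human erythrocytes at 5% hematocrit in RPMI-1640 (HEPES) with 0.5% AlbuMaxII, 0.2% glucose, bicarbonate, 15 µM hypoxanthine, 37 °C CO2. Two-fold serial dilutions spanning […]; asynchronous culture at 0.8-1% parasitaemia, 1% haematocrit; 72 h, 37 °C. Lytic buffer with SYBR Green (1x final), 2 h dark, RT; Ex 485/Em 535 nm. IC50 from DNA signal versus drug-free controls; at least duplicate determinations.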

Plasmodium falciparum [2] = experiment: Antiplasmodial activity against chloroquine-resistant Plasmodium falciparum K1 asynchronous cultures infected in human erythrocytes after 72 hrs by SYBR green1 staining based fluorescence assay; type: functional, organism-based; conditions: K1, 72 h; method in brief: as §1
[3] = Selectivity index, ratio of CC50 for African green monkey Vero cells to IC50 for chloroquine-resistant Plasmodium falciparum K1 asynchronous cultures infected in human erythrocytes; type: toxicity, cell-based; conditions: read-out: Ratio CC50/IC50
[4] = Cytotoxicity against African green monkey Vero cells measured after 72 hrs by resazurin assay; type: cell-based; conditions: chlorocebus sabaeus
Method in brief: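 VERO monkey kidney cells grown in MEM with 15% FBS under 5% CO2 at 37 °C. Cells exposed to serial drug dilutions for three days. 10% resazurin then added as viability marker. Fluorescence read at excitation 530 ± 25 nm and emission 590 ± 25 nm to calculate median cytotoxic concentration (CC50). Values are the average of at least duplicate determinations.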

[5] = Selectivity index, ratio of CC50 for African green monkey Vero cells to IC50 for chloroquine-sensitive Plasmodium falciparum 3D7 asynchronous cultures infected in human erythrocytes; type: toxicity, cell-based; conditions: read-out: Ratio CC50/IC50

| Compound | IC50 (Plasmodium falciparum [1]) [µM] | IC50 (Plasmodium falciparum [2]) [µM] | selectivity ratio [3] | CC50 at 72 h [4] [µM] | selectivity ratio [5] |
| --- | --- | --- | --- | --- | --- |
| CC(=O)OC[C@H]1O[C@@H](CC(=O)CC2(O)C(=O)N(Cc3ccc(Br)cc3)c3ccccc32)[C@H](OC(C)=O)[C@@H](OC(C)=O)[C@@H]1OC(C)=O (stereo partly drawn) | > 5 | > 5 |  |  |  |
| CCCCN1C(=O)C(O)(CC(=O)C[C@@H]2O[C@H](COC(C)=O)[C@@H](OC(C)=O)[C@H](OC(C)=O)[C@H]2OC(C)=O)c2cc(Cl)ccc21 (stereo partly drawn) | > 5 | > 5 |  |  |  |
| CC(=O)OC[C@H]1O[C@@H](CC(=O)/C=C2\C(=O)N(Cc3ccccc3)c3ccc(Cl)cc32)[C@H](OC(C)=O)[C@@H](OC(C)=O)[C@@H]1OC(C)=O | 0.26 | 0.31 | 294 | 91.2 | 351 |
| CC(=O)OC[C@H]1O[C@@H](CC(=O)CC2(O)C(=O)Nc3ccccc32)[C@H](OC(C)=O)[C@@H](OC(C)=O)[C@@H]1OC(C)=O (stereo partly drawn) | > 5 | > 5 |  |  |  |
| CCCCN1C(=O)C(O)(CC(=O)C[C@@H]2O[C@H](COC(C)=O)[C@@H](OC(C)=O)[C@H](OC(C)=O)[C@H]2OC(C)=O)c2ccccc21 (stereo partly drawn) | > 5 | > 5 |  |  |  |
| CC(=O)OC[C@H]1O[C@@H](CC(=O)/C=C2\C(=O)N(Cc3ccc(F)cc3)c3ccccc32)[C@H](OC(C)=O)[C@@H](OC(C)=O)[C@@H]1OC(C)=O | 0.47 | 1.19 | 100 | 119 | 253 |
| CC(=O)OC[C@H]1O[C@@H](CC(=O)/C=C2\C(=O)N(CCc3ccccc3)c3ccccc32)[C@H](OC(C)=O)[C@@H](OC(C)=O)[C@@H]1OC(C)=O | 0.95 | 0.75 | 86.2 | 64.7 | 68.1 |
| CCCN1C(=O)/C(=C\C(=O)C[C@@H]2O[C@H](COC(C)=O)[C@@H](OC(C)=O)[C@H](OC(C)=O)[C@H]2OC(C)=O)c2cc(Cl)ccc21 | 1.18 | 0.4 | 239 | 95.5 | 81 |
| CCCN1C(=O)/C(=C\C(=O)C[C@@H]2O[C@H](COC(C)=O)[C@@H](OC(C)=O)[C@H](OC(C)=O)[C@H]2OC(C)=O)c2ccccc21 | 3.59 | > 5 | < 24.9 | 125 | 34.7 |
| CC(=O)OC[C@H]1O[C@@H](CC(=O)/C=C2\C(=O)N(Cc3ccccc3)c3ccccc32)[C@H](OC(C)=O)[C@@H](OC(C)=O)[C@@H]1OC(C)=O | 0.77 | 0.29 | 245 | 71.2 | 92.4 |
| CC(=O)OC[C@H]1O[C@@H](CC(=O)/C=C2\C(=O)N(Cc3ccc(Br)cc3)c3ccc(Cl)cc32)[C@H](OC(C)=O)[C@@H](OC(C)=O)[C@@H]1OC(C)=O | 0.24 | 0.15 | 622 | 93.3 | 389 |
| CC(=O)OC[C@H]1O[C@@H](CC(=O)/C=C2\C(=O)N(CCc3ccccc3)c3ccc(Cl)cc32)[C@H](OC(C)=O)[C@@H](OC(C)=O)[C@@H]1OC(C)=O | 0.11 | 0.94 | 98.9 | 93 | 845 |
| CC(=O)OC[C@H]1O[C@@H](CC(=O)/C=C2\C(=O)N(Cc3ccc(F)cc3)c3ccc(Cl)cc32)[C@H](OC(C)=O)[C@@H](OC(C)=O)[C@@H]1OC(C)=O | 0.32 | 0.25 | 429 | 107 | 335 |
| CC(=O)OC[C@H]1O[C@@H](CC(=O)CC2(O)C(=O)N(CCc3ccccc3)c3ccc(Cl)cc32)[C@H](OC(C)=O)[C@@H](OC(C)=O)[C@@H]1OC(C)=O (stereo partly drawn) | > 5 | > 5 |  |  |  |
| CC(=O)OC[C@H]1O[C@@H](CC(=O)CC2(O)C(=O)N(Cc3ccccc3)c3ccccc32)[C@H](OC(C)=O)[C@@H](OC(C)=O)[C@@H]1OC(C)=O (stereo partly drawn) | > 5 | > 5 |  |  |  |
| CC(=O)OC[C@H]1O[C@@H](CC(=O)/C=C2\C(=O)N(Cc3cccc(C)c3)c3ccc(Cl)cc32)[C@H](OC(C)=O)[C@@H](OC(C)=O)[C@@H]1OC(C)=O | 0.17 | 1.04 | 87.5 | 91 | 535 |
| CC(=O)OC[C@H]1O[C@@H](CC(=O)CC2(O)C(=O)Nc3ccc(Cl)cc32)[C@H](OC(C)=O)[C@@H](OC(C)=O)[C@@H]1OC(C)=O (stereo partly drawn) | > 5 | > 5 |  |  |  |

| Compound | IC50 (Plasmodium falciparum [1]) [µM] | IC50 (Plasmodium falciparum [2]) [µM] | selectivity ratio [3] | CC50 at 72 h [4] [µM] | selectivity ratio [5] |
| --- | --- | --- | --- | --- | --- |
| CCN(CC)CCCC(C)Nc1ccnc2cc(Cl)ccc12 (stereo not drawn) [CHLOROQUINE] |  |  |  | > 500 |  |
| CC(=O)OC[C@H]1O[C@@H](CC(=O)CC2(O)C(=O)N(Cc3cccc(C)c3)c3ccccc32)[C@H](OC(C)=O)[C@@H](OC(C)=O)[C@@H]1OC(C)=O (stereo partly drawn) | > 5 | > 5 |  |  |  |
| CC(=O)OC[C@H]1O[C@@H](CC(=O)/C=C2\C(=O)Nc3ccccc32)[C@H](OC(C)=O)[C@@H](OC(C)=O)[C@@H]1OC(C)=O | 4.27 | > 5 | < 25.4 | 127 | 29.8 |
| CC(=O)OC[C@H]1O[C@@H](CC(=O)CC2(O)C(=O)N(CCc3ccccc3)c3ccccc32)[C@H](OC(C)=O)[C@@H](OC(C)=O)[C@@H]1OC(C)=O (stereo partly drawn) | > 5 | > 5 |  |  |  |
| CC(=O)OC[C@H]1O[C@@H](CC(=O)CC2(O)C(=O)N(Cc3ccc(F)cc3)c3ccc(Cl)cc32)[C@H](OC(C)=O)[C@@H](OC(C)=O)[C@@H]1OC(C)=O (stereo partly drawn) | 3.54 | 2.26 |  |  |  |
| CC(=O)OC[C@H]1O[C@@H](CC(=O)CC2(O)C(=O)N(Cc3ccccc3)c3ccc(Cl)cc32)[C@H](OC(C)=O)[C@@H](OC(C)=O)[C@@H]1OC(C)=O (stereo partly drawn) | > 5 | > 5 |  |  |  |
| CC(=O)OC[C@H]1O[C@@H](CC(=O)CC2(O)C(=O)N(Cc3cccc(C)c3)c3ccc(Cl)cc32)[C@H](OC(C)=O)[C@@H](OC(C)=O)[C@@H]1OC(C)=O (stereo partly drawn) | > 5 | > 5 |  |  |  |
| CCCN1C(=O)C(O)(CC(=O)C[C@@H]2O[C@H](COC(C)=O)[C@@H](OC(C)=O)[C@H](OC(C)=O)[C@H]2OC(C)=O)c2ccccc21 (stereo partly drawn) | > 5 | > 5 |  |  |  |
| CC(=O)OC[C@H]1O[C@@H](CC(=O)/C=C2\C(=O)N(Cc3cccc(C)c3)c3ccccc32)[C@H](OC(C)=O)[C@@H](OC(C)=O)[C@@H]1OC(C)=O | 0.53 | 0.3 | 242 | 72.5 | 137 |
| CC(=O)OC[C@H]1O[C@@H](CC(=O)CC2(O)C(=O)N(Cc3ccc(F)cc3)c3ccccc32)[C@H](OC(C)=O)[C@@H](OC(C)=O)[C@@H]1OC(C)=O (stereo partly drawn) | > 5 | > 5 |  |  |  |
| CC(=O)OC[C@H]1O[C@@H](CC(=O)CC2(O)C(=O)N(Cc3ccc(Br)cc3)c3ccc(Cl)cc32)[C@H](OC(C)=O)[C@@H](OC(C)=O)[C@@H]1OC(C)=O (stereo partly drawn) | > 5 | 4.81 |  |  |  |
| CC(=O)OC[C@H]1O[C@@H](CC(=O)/C=C2\C(=O)N(Cc3ccc(Br)cc3)c3ccccc32)[C@H](OC(C)=O)[C@@H](OC(C)=O)[C@@H]1OC(C)=O | 0.23 | 0.8 | 95.7 | 76.5 | 333 |
| CCCCN1C(=O)/C(=C\C(=O)C[C@@H]2O[C@H](COC(C)=O)[C@@H](OC(C)=O)[C@H](OC(C)=O)[C@H]2OC(C)=O)c2ccccc21 | 2.61 | 1.84 | 68.2 | 126 | 48.1 |
| CCCCN1C(=O)/C(=C\C(=O)C[C@@H]2O[C@H](COC(C)=O)[C@@H](OC(C)=O)[C@H](OC(C)=O)[C@H]2OC(C)=O)c2cc(Cl)ccc21 | 0.18 | 0.22 | 404 | 88.9 | 494 |
| CCCN1C(=O)C(O)(CC(=O)C[C@@H]2O[C@H](COC(C)=O)[C@@H](OC(C)=O)[C@H](OC(C)=O)[C@H]2OC(C)=O)c2cc(Cl)ccc21 (stereo partly drawn) | > 5 | > 5 |  |  |  |
| CC(=O)OC[C@H]1O[C@@H](CC(=O)/C=C2\C(=O)Nc3ccc(Cl)cc32)[C@H](OC(C)=O)[C@@H](OC(C)=O)[C@@H]1OC(C)=O | 2.68 | 2.52 | 48.4 | 122 | 45.5 |
